According to ChEMBL document CHEMBL2396599, “Design of cell-permeable stapled peptides as HIV-1 integrase inhibitors” (J Med Chem, 2013):
pEC50, pIC50: −log10 of the molar value. Starred links: 1 amine or outer side, 2 acyl side, 3 side chain; linkers in the order of their positions; H or OH if unused. Positions of bridges follow the written chain, without caps; N, C: chain ends. Non-standard residues stand in square brackets, D forms with d. Residues, ends and D or L forms follow the SMILES beside them. αMeNva(5-ylidene) = C[C@@](CCC=[*:3])(N[*:1])C(=O)[*:2]; X1 = C[C@@](CCCCC=[*:3])(N[*:1])C(=O)[*:2]; X3 = C=CCCCC[C@](C)(N[*:1])C(=O)[*:2]; X2 = C=CC[C@](C)(N[*:1])C(=O)[*:2]; S5 = C=CCCC[C@](C)(N)C(=O)O

Legend:
[1] = biological target: T1, Human immunodeficiency virus type 1 integrase (Human immunodeficiency virus 1, UniProt Q7ZJM1); assay: Inhibition of wild type HIV-1 integrase 3' processing activity after 30 mins
T1 sequence (Q7ZJM1 whole entry): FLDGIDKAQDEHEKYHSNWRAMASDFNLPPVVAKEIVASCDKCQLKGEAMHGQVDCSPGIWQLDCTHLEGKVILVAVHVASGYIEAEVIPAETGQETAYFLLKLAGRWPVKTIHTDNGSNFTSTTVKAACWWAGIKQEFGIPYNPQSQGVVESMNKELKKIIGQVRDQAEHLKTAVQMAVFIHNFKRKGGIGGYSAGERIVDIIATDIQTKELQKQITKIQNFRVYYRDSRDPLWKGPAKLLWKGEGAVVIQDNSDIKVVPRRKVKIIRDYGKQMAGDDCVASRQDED
How it was run: (§1)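 IC₅₀ is the concentration giving 50% inhibition of HIV-1 integrase enzymatic activity, determined separately for 3′-processing and for strand transfer.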

[2] = biological target: T1, Human immunodeficiency virus type 1 integrase; assay: Inhibition of wild type HIV-1 integrase strand transfer activity after 30 mins; how it was run: as §1
[3] = Drug uptake in human PANC1 cell nucleus at 40 uM after 1 to 3 hrs by Draq5 staining-based confocal microscopy; assay type: ADME; settings: panc-1, 40 µM
How it was run: (§2)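 CEM, HCT116 and Panc-1 cells were treated with the fluorescein-labelled stapled peptide for 3 h. Uptake was imaged by confocal microscopy with Draq5 nuclear staining.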

[4] = Drug uptake in human HCT116 cell nucleus at 40 uM after 1 to 3 hrs by Draq5 staining-based confocal microscopy; assay type: ADME; settings: hct-116, 40 µM; how it was run: as §2
[5] = Drug uptake in human CEM cell nucleus at 40 uM after 1 to 3 hrs by Draq5 staining-based confocal microscopy; assay type: ADME; settings: ccrf-cem; how it was run: as §2
[6] = Cellular uptake in human PANC1 cell cytoplasm at 40 uM after 1 to 3 hrs by Draq5 staining-based confocal microscopy; assay type: ADME; settings: panc-1, 40 µM; how it was run: as §2
[7] = Cellular uptake in human HCT116 cell cytoplasm at 40 uM after 1 to 3 hrs by Draq5 staining-based confocal microscopy; assay type: ADME; settings: hct-116, 40 µM; how it was run: as §2
[8] = Cellular uptake in human CEM cytoplasm at 40 uM after 1 to 3 hrs by Draq5 staining-based confocal microscopy; assay type: ADME; how it was run: as §2
MT4 = assay: Cellular uptake in human MT4 cells at 10 to 500 uM after 1 hr by confocal microscopy; assay type: ADME, cell-based; settings: mt4, 1 h
How it was run: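 Fluorescein-labelled peptides were incubated with MT-4 cells for 1 h. Confocal z-stacks were taken at 0.3 step, with FITC excited at 488 nm and a cell-membrane dye at 543 nm.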

[9] = biological target: T1, Human immunodeficiency virus type 1 integrase; assay: Inhibition of HIV-1 His6-tagged integrase assessed as inhibition of LEDGF/p75-integrase interaction incubated 30 mins prior to flag-tagged LEDGF/p75 addition measured after 1 hr by AlphaScreen assay
How it was run: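 IC₅₀ is the concentration giving 50% inhibition of the interaction between LEDGF/p75 and HIV-1 integrase.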

[10] = Therapeutic index, ratio of CC50 for human MT4 cells to EC50 for Human immunodeficiency virus 1; assay type: cell-based; settings: read-out: Ratio CC50/EC50
How it was run: (§3)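 Antiviral activity taken as the concentration giving 50% protection of HIV-1-infected MT-4 cells. Cytotoxicity was read as 50% cell death in the same cells. Therapeutic index = CC₅₀/EC₅₀.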

[11] = Cytotoxicity against human MT4 cells by MTT assay; assay type: cell-based
How it was run: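 CC₅₀ was the concentration causing 50% death of MT-4 cells, in the same cells used for the HIV-1 cytoprotection assay. This value feeds the CC₅₀/EC₅₀ ratio.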

[12] = tested on: Human immunodeficiency virus 1; assay: Antiviral activity against Human immunodeficiency virus 1 infected in human MT4 cells assessed as inhibition of virus-induced cytopathic effect by MTT assay; assay type: functional, organism-based; settings: Human immunodeficiency virus 1, MT4; how it was run: as §3
[13] = tested on: Human immunodeficiency virus; assay: Antiviral activity against AMD3100-resistant Human immunodeficiency virus; assay type: functional, organism-based; settings: Human immunodeficiency virus 1

pIC50 [1]	pIC50 [2]	Drug uptake [3]	Drug uptake [4]	Drug uptake [5]	Drug uptake [6]	Drug uptake [7]	Drug uptake [8]	Drug uptake (MT4)	pIC50 [9]	SMILES	selectivity ratio [10]	CC50 [11] [µM]	pEC50 [12]	pEC50 [13]
< 4.00	< 4.00									C=CCCC[C@](C)(NC(=O)CNC(=O)[C@H](C)NC(=O)[C@H](CC(C)C)NC(=O)[C@](C)(CCCC=C)NC(=O)[C@H](CC(C)C)NC(=O)[C@H](CC(C)C)NC(=O)[C@H](Cc1ccccc1)NC(=O)[C@H](Cc1ccc(O)cc1)NC(=O)[C@H](C)NC(=O)[C@@H](N)[C@@H](C)O)C(=O)N[C@@H](Cc1c[nH]c2ccccc12)C(=O)O (H-TAYFLL[S5]LAG[S5]W-OH)				
5.30	5.22	Active	Active	Active	Active	Active	Active	Active	4.60	CC(C)C[C@@H]1NC(=O)[C@H](CCCCN)NC(=O)[C@H](CC(C)C)NC(=O)[C@@](C)(NC(=O)[C@H](Cc2ccccc2)NC(=O)[C@H](Cc2ccc(O)cc2)NC(=O)[C@H](C)NC(=O)[C@@H](NC(=O)c2ccc3c(c2)C(=O)OC32c3ccc(O)cc3Oc3cc(O)ccc32)[C@@H](C)O)CCC/C=C\CCC[C@@](C)(C(=O)NCC(=O)N[C@@H](CCCNC(=N)N)C(=O)N[C@@H](Cc2c[nH]c3ccccc23)C(=O)O)NC1=O (mixture of isomers)	> 11	> 125	4.96	
< 4.00	< 4.00									CC(C)C[C@H](NC(=O)[C@H](Cc1ccccc1)NC(=O)[C@H](Cc1ccc(O)cc1)NC(=O)[C@H](C)NC(=O)[C@@H](N)[C@@H](C)O)C(=O)N[C@@H](CC(C)C)C(=O)N[C@@]1(C)CCC/C=C/CCC[C@@](C)(C(=O)N[C@@H](Cc2c[nH]c3ccccc23)C(=O)O)NC(=O)CNC(=O)[C@H](C)NC(=O)[C@H](CC(C)C)NC1=O (H-TAYFLL[S5]LAG[S5]W-OH; staple (E) 7-11)				
4.82	4.96								< 4.00	C=CCCC[C@](C)(NC(=O)[C@H](CC(C)C)NC(=O)[C@@H](NC(=O)[C@H](CC(C)C)NC(=O)[C@](C)(CCCC=C)NC(=O)[C@H](Cc1ccccc1)NC(=O)[C@H](Cc1ccc(O)cc1)NC(=O)[C@H](C)NC(=O)[C@@H](N)[C@@H](C)O)[C@@H](C)CC)C(=O)NCC(=O)N[C@@H](CCCNC(=N)N)C(=O)N[C@@H](Cc1c[nH]c2ccccc12)C(=O)O (H-TAYF[S5]LIL[S5]GRW-OH)	1.6	18	4.96	
4.05	4.08								4.85	CC(C)C[C@@H]1NC(=O)[C@H](CCCCN)NC(=O)[C@H](CC(C)C)NC(=O)[C@@](C)(NC(=O)[C@H](Cc2ccccc2)NC(=O)[C@H](Cc2ccc(O)cc2)NC(=O)[C@H](C)NC(=O)[C@@H](N)[C@@H](C)O)CC/C=C/CC[C@@](C)(C(=O)NCC(=O)N[C@@H](CCCNC(=N)N)C(=O)N[C@@H](Cc2c[nH]c3ccccc23)C(=O)O)NC1=O (H-TAYF[αMeNva(5-ylidene)]LKL[αMeNva(5-ylidene)]GRW-OH; staple (E) 5-9)		40	< 4.40	
4.76	5.21							Not Active	4.60	CC(C)C[C@H](NC(=O)[C@H](CCCCN)NC(=O)[C@H](CC(C)C)NC(=O)[C@H](CC(C)C)NC(=O)[C@H](Cc1ccccc1)NC(=O)[C@H](Cc1ccc(O)cc1)NC(=O)[C@H](C)NC(=O)[C@@H](NC(=O)c1ccc2c(c1)C(=O)OC21c2ccc(O)cc2Oc2cc(O)ccc21)[C@@H](C)O)C(=O)N[C@@H](C)C(=O)NCC(=O)N[C@@H](CCCNC(=N)N)C(=O)N[C@@H](Cc1c[nH]c2ccccc12)C(=O)O (mixture of isomers)	5	70	4.89	
< 3.48	< 3.95									C=CC[C@](C)(NC(=O)[C@H](CC(C)C)NC(=O)[C@H](CCCCN)NC(=O)[C@H](CC(C)C)NC(=O)[C@](C)(CC=C)NC(=O)[C@H](Cc1ccccc1)NC(=O)[C@H](Cc1ccc(O)cc1)NC(=O)[C@H](C)NC(=O)[C@@H](N)[C@@H](C)O)C(=O)NCC(=O)N[C@@H](CCCNC(=N)N)C(=O)N[C@@H](Cc1c[nH]c2ccccc12)C(=O)O (H-TAYF[X2]LKL[X2]GRW-OH)				
5.05	5.22								4.85	CC(C)C[C@@H]1NC(=O)[C@H](CCCCN)NC(=O)[C@H](CC(C)C)NC(=O)[C@@](C)(NC(=O)[C@H](Cc2ccccc2)NC(=O)[C@H](Cc2ccc(O)cc2)NC(=O)[C@H](C)NC(=O)[C@@H](N)[C@@H](C)O)CCC/C=C\CCC[C@@](C)(C(=O)NCC(=O)N[C@@H](CCCNC(=N)N)C(=O)N[C@@H](Cc2c[nH]c3ccccc23)C(=O)O)NC1=O (H-TAYF[S5]LKL[S5]GRW-OH; staple (Z) 5-9)	3	50	4.70	
4.21	4.37									C=CCCCC[C@](C)(NC(=O)[C@H](CC(C)C)NC(=O)[C@H](CCCCN)NC(=O)[C@H](CC(C)C)NC(=O)[C@](C)(CCCCC=C)NC(=O)[C@H](Cc1ccccc1)NC(=O)[C@H](Cc1ccc(O)cc1)NC(=O)[C@H](C)NC(=O)[C@@H](N)[C@@H](C)O)C(=O)NCC(=O)N[C@@H](CCCNC(=N)N)C(=O)N[C@@H](Cc1c[nH]c2ccccc12)C(=O)O (H-TAYF[X3]LKL[X3]GRW-OH)				
4.28	4.72								< 4.00	CC(C)C[C@H](NC(=O)[C@H](CCCCN)NC(=O)[C@H](CC(C)C)NC(=O)[C@]1(C)CCC/C=C\CCC[C@](C)(N)C(=O)N[C@@H](C)C(=O)N[C@@H](Cc2ccc(O)cc2)C(=O)N[C@@H](Cc2ccccc2)C(=O)N1)C(=O)N[C@@H](C)C(=O)NCC(=O)N[C@@H](CCCNC(=N)N)C(=O)N[C@@H](Cc1c[nH]c2ccccc12)C(=O)O (H-[S5]AYF[S5]LKLAGRW-OH; staple (Z) 1-5)	6	25	5.40	
4.32	4.36									CC(C)C[C@@H]1NC(=O)[C@H](CCCCN)NC(=O)[C@H](CC(C)C)NC(=O)[C@@](C)(NC(=O)[C@H](Cc2ccccc2)NC(=O)[C@H](Cc2ccc(O)cc2)NC(=O)[C@H](C)NC(=O)[C@@H](N)[C@@H](C)O)CCCC/C=C/CCCC[C@@](C)(C(=O)NCC(=O)N[C@@H](CCCNC(=N)N)C(=O)N[C@@H](Cc2c[nH]c3ccccc23)C(=O)O)NC1=O (H-TAYF[X1]LKL[X1]GRW-OH; staple (E) 5-9)				

SMILES	pIC50 [1]	pIC50 [2]	Drug uptake [3]	Drug uptake [4]	Drug uptake [5]	Drug uptake [6]	Drug uptake [7]	Drug uptake [8]	Drug uptake (MT4)	pIC50 [9]	selectivity ratio [10]	CC50 [11] [µM]	pEC50 [12]	pEC50 [13]
CC[C@H](C)[C@@H]1NC(=O)[C@H](CC(C)C)NC(=O)[C@@](C)(NC(=O)[C@H](Cc2ccccc2)NC(=O)[C@H](Cc2ccc(O)cc2)NC(=O)[C@H](C)NC(=O)[C@@H](N)[C@@H](C)O)CCC/C=C\CCC[C@@](C)(C(=O)NCC(=O)N[C@@H](CCCNC(=N)N)C(=O)N[C@@H](Cc2c[nH]c3ccccc23)C(=O)O)NC(=O)[C@H](CC(C)C)NC1=O (H-TAYF[S5]LIL[S5]GRW-OH; staple (Z) 5-9)	4.66	4.60								5.30	8	41	5.30	5.37
